MPTP inh – mitochondrial permeability transition pore inhibitors, primary screen, biochemical, isolated mouse mitochondria, absorbance; Ca2+ swelling absorbance, 30 min; inhibition, % at 10 µM; actives 1.4% (n = 360,000); AID 602449, 2012;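 active means inhibition of 50% or more, scaled per plate between neutral and stimulator controls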;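 further: 0% = DMSO wells given calcium and 100% = 1 mM EGTA wells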
Hep lipid drop – inhibitors of hepatocyte lipid droplet formation, primary screen, imaging, high-throughput imaging, BODIPY stain | actives 0.4% (n = 240,000) | AML12 mouse hepatocytes, oleate lipid droplets | AID 1656, 2009 | inhibition, % at 6.5 µM;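 active means lipid droplet intensity inhibited by at least 50%, with more than 500 cells counted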
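material = mouse AML12 hepatocyte cell line, fixed after treatment | also added = 100 µM oleic acid challenge | doses = compound at 6.5 µM only | schedule = overnight exposure | technique = Image-based BODIPY and DAPI two-channel analysis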
DTT redox prof – compounds producing H2O2 with reducing agent – biochemical, NIH compound library profiling, artefact control for MLSCN library redox annotation, primary screen | DTT-dependent redox cycling H2O2, phenol red/HRP absorbance; 100% = 100 µM peroxide control, 0% = buffer | activation, % at 10 µM | actives 0.03% (n = 200,000) | AID 878, 2007;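 active means activation of at least 50% relative to the plate's high and low controls in the primary single-dose screen; inactive means activation below 50%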;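 further: compound incubated with DTT at 0.8 mM final as the reducing agent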
T cruzi inh – inhibitors of intracellular T. cruzi growth, primary screen, luminescence, NIH3T3 host cells; T. cruzi beta-gal in NIH3T3, 90 h; inhibition, % (test concentration not listed); actives 1.4% (n = 300,000);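 active means mean inhibition across valid replicates above about 55%, limit read from the data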;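 further: signal also drops with host cell toxicity which is not excluded here; 0% = plate median of DMSO wells and 100% = zero luminescence signal; higher percent means less beta-gal luminescence so fewer parasites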
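System: Mouse NIH/3T3 fibroblasts infected with β-gal-expressing T. cruzi Tulahuen C4 | Quantity: NIH/3T3 cells, 5,000 per well | Reagent: 5000 reporter trypomastigotes per well | Dosing: Compound pinned at 50 nL/well, DMSO | Schedule: 3 h host attachment, then at least 90 h co-culture | Detection: GalScreen luminescence, 60 min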
L major viab – Leishmania major promastigote growth inhibition, primary screen | Leishmania major promastigotes, resazurin fluorescence viability | inhibition, % at 10 µM | actives 9% (n = 200,000); in the data active means inhibition above about 50%;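 further: promastigotes grown with compound for 44 hours at 28 °C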
* marks the source's active call; other numbers are inactive results; x = not tested or not shown. The sample as a whole holds a higher share of hits than the screen did.

SMILES	MPTP inh	Hep lipid drop	DTT redox prof	T cruzi inh	L major viab
COc1ccc(N2CCN(C(CNC(=O)C3CCCCC3)c3cccnc3)CC2)cc1 (configuration not stated)	1	x	0	52	87*
S=c1[nH]ncn2c1cc1oc3ccccc3c12	1	8	0	-31	-4
COc1ccc(NC(=S)Nc2ccc(N)c([N+](=O)[O-])c2)cc1	2	-8	-2	35	100*
O=C(NCc1cccnc1)/C(=C\c1ccc(-c2ccc(Br)cc2)o1)S(=O)(=O)c1ccccc1	-4	33	0	30	100*
O=C(c1ccccc1)c1ccc(OCC(O)CNCc2ccc(Cl)cc2)cc1 (configuration not stated)	1	x	x	38	x
CC(C)(C)NC(=O)CSc1nc2[nH]ncc2c(=O)[nH]1	2	25	0	-5	-10
COC(=O)c1ccc(-c2sc3nc(N4CCOCC4)c4c(c3c2N)CCCC4)o1	x	21	0	67*	5
O=S(=O)(NCC(c1cccnc1)N1CCN(Cc2ccccc2)CC1)c1ccccc1 (configuration not stated)	0	-16	-1	62*	83*
O=C(C1CCN(S(=O)(=O)c2cccc3cccnc23)CC1)N1CCN(c2ccc(Cl)cc2)CC1	5	x	0	16	52*
O=C1C2C3C=CC(C4CC34)C2C(=O)N1/N=C/c1ccc([N+](=O)[O-])o1 (configuration not stated)	1	3	0	20	99*
COc1cccc(CC2(CO)CCCN(Cc3cn(C)c4ccccc34)C2)c1 (configuration not stated)	1	0	0	65*	26
CC(C)(C)c1ccccc1OCCOCCN1CCCCCC1	20	-13	-1	56*	96*
Cc1cccc(NC(=O)c2cc(S(=O)(=O)N3CCCC3)cn2C)c1	2	-6	x	-7	x
Cc1oc(-c2ccc(Cl)cc2)nc1CN1CCCC(C(=O)NCCCN2CCCC2=O)C1 (configuration not stated)	-4	x	-1	x	-2
Cc1ccc2nc(Cl)c(/C=N/Nc3nc(C)cc(C)n3)c(=O)n2c1	0	2	0	-20	57*
Cc1cc(C(=O)N2CCC(Cc3ccccc3)CC2)c(C)o1	-1	-1	x	-1	x
OC1CCN(Cc2nc(Cc3ccccc3Cl)no2)CC1	7	29	-1	1	1
CCCN(CC(=O)Nc1ccccc1C)C(=O)CCl	-1	10	0	78*	53*
c1cc[n+](CCCC[n+]2ccccc2)cc1	0	12	x	-15	x
CCOCCCNC(=O)C1CCN(Cc2cccc(OCc3ccccc3)c2)CC1	2	-3	x	12	x
C(#Cc1ccccc1)C[N+]1(CC#Cc2cccc3ccccc23)CCCC1	3	-10	0	-4	100*
O=C(C1CCN(C2CCN(Cc3ccsc3)CC2)CC1)N1CCOCC1	-1	-10	x	8	x
O=C(Cn1c(=O)oc2cc(S(=O)(=O)N3CCc4ccccc43)ccc21)N1CCCCC1	-2	x	0	17	98*
CCCCN(C(=O)CSCc1ccc(C)cc1)c1c(N)n(CCC)c(=O)[nH]c1=O	-1	7	x	-13	x
COc1cc(CC(NC(C)=O)C(=O)NC2CCN(c3c(Cc4ccccc4)c(C)nc4ncnn34)CC2)cc(OC)c1 (configuration not stated)	0	-12	0	2	-7
SMILES	MPTP inh	Hep lipid drop	DTT redox prof	T cruzi inh	L major viab
C=CCN(C(=O)C1CC(=O)N(C2CCCC2)C1)c1nc(-c2ccc(S(C)(=O)=O)cc2)cs1 (configuration not stated)	-1	x	x	x	x
O=C(NCCCN1CCCC1)c1ccc(CSCc2cccc(Cl)c2)o1	-2	13	0	53	99*
CC(=O)NCCC(=O)Nc1nc(-c2ccc3ccccc3c2)cs1	-2	7	x	60*	x
CCOc1ccc(-c2c[n+]3c(n2-c2ccccc2)CCCCC3)cc1	5	-19	0	66*	100*
COC(=O)c1cc2ccsc2n1CC(=O)Nc1ccc(N(C)C)cc1	-2	x	2	55*	5
S=C1Cc2ccccc2N1	0	3	x	60*	x
CCOC(=O)c1ccc(NC(=O)Cn2ncc(Cl)c(Cl)c2=O)cc1	1	24	x	56*	96*
O=C(N/N=C/c1ccc([N+](=O)[O-])o1)c1ccc2c(c1)OCO2	1	-6	x	69*	x
O=S(Cc1ccc(Br)cc1)Cc1nnc(SCc2c(Cl)cccc2Cl)n1-c1ccccc1 (configuration not stated)	0	-17	-7	40	96*
Oc1ccc(C=NNc2ccccn2)c(O)c1	0	x	x	x	x
CN(NC(=O)/C=C/C(=O)O)c1ncc(C(F)(F)F)cc1Cl	2	-8	-2	7	-17
COc1ccc(Cc2c(C3CCCCC3)nc3cc(C)c(Br)c(C)n23)c(C)c1	2	x	x	x	x
CC(=O)c1cnc2c(-c3cccc(Br)c3)cnn2c1C	2	18	1	-5	88*
Cc1cc(C(=O)NNc2ccccc2F)no1	2	-5	x	61*	x
CCOC(=O)c1sc(NC(=O)CCN2CCN(CC)CC2)c(C(=O)OCC)c1C	-1	-6	0	31	100*
COc1ccc(-c2nc(NC(=O)c3[nH]c(C)c(C(C)=O)c3C)sc2C)cc1	21	8	0	39	37
O=C(NCc1ccc(F)cc1)C(=O)NCC1OCCCN1S(=O)(=O)c1cccs1 (configuration not stated)	0	-3	x	-8	x
O=C(CN1CCN(Cc2ccc3c(c2)OCO3)CC1)N1CCc2[nH]c3ccc(F)cc3c2C1	-1	20	0	33	99*
COc1ccc(N(C(=O)c2ccco2)C(C(=O)NC2CCCCC2)c2cccs2)cc1OC (configuration not stated)	2	-6	1	-6	-1
Cc1cccn2c(=O)c(/C=C(\C#N)S(=O)(=O)c3ccccc3)c(Oc3ccc(Cl)cc3)nc12	0	-4	1	4	47
Cc1ccc(-n2c(=O)[nH]c3c(C(N)=O)nc(CC(C)C)nc32)cc1	-2	24	0	0	70*
O=C(Nc1cccc2ccccc12)N1CC=C(c2ccccc2)CC1	0	-38	0	9	-6
